Bioassay records from PubChem.
SUMO1-SIM PPI: modulators of SUMO1 protein-protein interactions, primary screen, biochemical, uHTS | Small ubiquitin-related modifier 1 (Homo sapiens), P63165 | SUMO1 binding to a labelled peptide, TR-FRET, 1 h | inhibition, % at 20 µM | 360,000 tested, 0.33% active | AID 602429, 2012; in the data active = inhibition above about 37%
Target sequence (P63165 whole entry, looked up): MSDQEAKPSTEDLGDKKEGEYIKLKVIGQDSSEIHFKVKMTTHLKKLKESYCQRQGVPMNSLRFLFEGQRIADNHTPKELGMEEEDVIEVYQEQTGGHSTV
STEP inh: STEP phosphatase inhibitors, primary screen, biochemical, fluorescence intensity, uHTS. Tyrosine-protein phosphatase non-receptor type 5 (Homo sapiens), P54829. recombinant STEP, OMFP fluorogenic substrate. inhibition, % at 20 µM. 360,000 tested, 0.25% active;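 active = inhibition at 20 µM, scaled per plate between control wells, above about 37%, limit read from the data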
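System: isolated STEP enzyme; schedule: 20 min enzyme reaction at room temperature, protected from light; medium: Bis-Tris buffer pH 6.0, 2.5 mM DTT, 0.005% Tween 20; signal: fluorescence, 480/540 nm; dosing: single compound dose of 20 µM, 1% DMSO final; also added: OMFP substrate, 25 µM final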
Scp-1 inhibitor: Scp-1 phosphatase inhibitors, primary screen, biochemical, colorimetric, uHTS | 340,000 tested, 0.88% active | Carboxy-terminal domain RNA polymerase II polypeptide A small phosphatase 1 (Homo … | Recombinant Scp1, phosphopeptide, malachite green phosphate absorbance | inhibition, % at 20 µM;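 active = inhibition above about 50% at 20 µM, limit read from the data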
Target sequence (Q9GZU7 76-261 limits assumed): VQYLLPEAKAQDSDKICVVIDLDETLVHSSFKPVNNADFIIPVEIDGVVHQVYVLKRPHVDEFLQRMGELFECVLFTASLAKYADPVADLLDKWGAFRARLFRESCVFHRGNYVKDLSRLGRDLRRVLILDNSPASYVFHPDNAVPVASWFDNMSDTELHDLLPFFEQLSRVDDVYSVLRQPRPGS
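Test system: SCP-1 catalytic domain; Buffer or medium: Acidic Tris acetate buffer with magnesium and detergent; Also added: Phosphorylated 17-residue peptide substrate; Compound: single 20 µM dose, 1% DMSO; Schedule: enzyme reaction 45 min at room temperature, colour 5 min, stabilisation 30 min; Signal: Phosphate-binding colour reagent, absorbance read at 630 nm.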
LMPTP inh: LMPTP phosphatase inhibitors, primary screen, biochemical, fluorescence intensity, uHTS; recombinant LMPTP-A, OMFP fluorogenic substrate; inhibition, % at 20 µM; 360,000 tested, 0.22% active; AID 651560, 2012;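 active = compounds that cut the enzyme signal by at least half of the control window in the single-dose screen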
Target sequence (P24666 whole entry, looked up): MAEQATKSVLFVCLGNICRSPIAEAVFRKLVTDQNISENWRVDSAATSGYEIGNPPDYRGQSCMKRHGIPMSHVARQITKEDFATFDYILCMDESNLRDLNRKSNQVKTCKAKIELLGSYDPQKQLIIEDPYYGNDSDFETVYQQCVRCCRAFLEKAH
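Buffer or medium: Bis-Tris pH 6.0, DTT, detergent; Assay system: LMPTP-A enzyme; Quantity: 0.625 nM enzyme; Detection: endpoint fluorescence intensity; Times: 50 min dark incubation at room temperature; Controls: substrate-only low control, DMSO enzyme-plus-substrate high control; Doses: single 20 µM dose; Read-out: percent inhibition versus substrate-only and uninhibited controls; Reagent: 400 µM OMFP.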
DNMT1 block: human DNMT1 methyltransferase inhibitors, primary screen, biochemical, molecular beacon, fluorescence, HinP1I cleavage, uHTS. inhibition (reported as % activation of signal), % at 10 µM. 360,000 tested, 0.83% active; in the data active = inhibition above about 50%
SUMO HTRF inh: inhibitors of in vitro SUMOylation cascade, primary screen, biochemical, HTRF, uHTS | SUMO-conjugating enzyme UBC9 (Homo sapiens), P63279 | HTRF SUMOylation assay, SAE1/SAE2 + UBC9 | inhibition, % at 35 µM | 290,000 tested, 0.36% active | AID 2006, 2009; in the data active = inhibition above about 50%, passing the limit was not always enough
Target sequence (P63279 whole entry, looked up): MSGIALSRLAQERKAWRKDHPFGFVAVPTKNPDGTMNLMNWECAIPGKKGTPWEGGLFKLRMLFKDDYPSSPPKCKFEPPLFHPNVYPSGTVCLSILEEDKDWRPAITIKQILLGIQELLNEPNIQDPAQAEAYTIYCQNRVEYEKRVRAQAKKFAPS
Scp1 confirm: Scp-1 phosphatase inhibitors, retest, confirmation, biochemical, colorimetric, single concentration; shares compounds with Scp-1 inhibitor; 2,500 tested, 61% active; inhibition, % at 20 µM; AID 540281, 2011; recombinant SCP-1 catalytic domain, phosphate release, malachite green absorbance
MG interference: colorimetric readout interference by compounds, confirmation, artefact control for Scp-1 inhibitor project, biochemical, single concentration; shares compounds with Scp-1 inhibitor; Colorimetric interference counterscreen, malachite green absorbance 630 nm; apparent inhibition (interference), % at 20 µM; 2,500 tested, under 10 active; AID 540313, 2011;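 also: compounds added after enzyme reaction finished so only phosphate colour detection is probed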
Scp1 DSF: Scp-1 binding by thermal shift, confirmation, orthogonal assay for Scp-1 inhibitor project, biophysical, differential scanning fluorimetry; shares compounds with Scp-1 inhibitor; Recombinant SCP1, Sypro Orange thermal shift Tm; thermal shift relative to vanadate control, % at 40 µM; 1,500 tested, 25% active; AID 540329, 2011;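 active = substances whose mean melting-temperature shift, as a percentage of the reference inhibitor's shift, reaches about 5.3%, limit read from the data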
DNMT1 interf DR: spectral interference with molecular beacon fluorescence, dose response, artefact control for DNMT1 inhibitor project, biochemical, fluorescent molecular beacon; shares compounds with DNMT1 block; spectral interference counter-screen; IC50, µM; 200 tested, under 10 active; AID 602382, 2012; call rule not given here
DNMT1 confirm: DNMT1 methyltransferase inhibitor retest, confirmation, biochemical, molecular beacon, fluorescence, single concentration; shares compounds with DNMT1 block; inhibition, % at 10 µM; DNMT1 molecular beacon HinP1I cleavage; 2,300 tested, 8% active;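 active = average inhibition of at least 30% in the single-concentration confirmation test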
Beacon interf: beacon fluorescence artifact counter-screen; 2,300 tested, 1% active; DNMT1 molecular beacon spectral interference counterscreen, fluorescence 485/520; shares compounds with DNMT1 block; activation (fluorescence interference), % at 10 µM;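 active = activation of at least 30% at 10 µM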;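 also: DNMT1 catalytic domain with a HinP1I cleavage step and a FAM/dabcyl DNA beacon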
Numbers stand for hits. In the library only some 1.9% were active in any assay of this set; here they are far more common.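 The calls were made as follows, unless noted: active = inhibition of at least 30% at 20 µM; inactive = the rest.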

For O=[N+]([O-])c1ccc(N2CCc3ccccc3C2)cc1 the results were SUMO1-SIM PPI inactive, STEP inh inactive, Scp-1 inhibitor inactive, LMPTP inh inactive, DNMT1 block inactive and SUMO HTRF inh inactive.
O=c1[nH]n2c(=O)c3c([nH]c2c1N=Nc1cccc(Cl)c1)CCC3 was read as SUMO1-SIM PPI inactive, STEP inh inactive, Scp-1 inhibitor 78, LMPTP inh inactive, DNMT1 block 94, SUMO HTRF inh inactive, Scp1 confirm 59, MG interference inactive, Scp1 DSF 27, DNMT1 confirm inactive and Beacon interf inactive.
For O=C1NN(c2ccccc2)C(=O)/C1=C/c1ccc(-c2ccc(C(=O)O)cc2)o1 the results were SUMO1-SIM PPI inactive, STEP inh inactive, Scp-1 inhibitor 77, LMPTP inh inactive, DNMT1 block 78, SUMO HTRF inh inactive, Scp1 confirm 58, MG interference inactive, Scp1 DSF 15, DNMT1 interf DR inactive, DNMT1 confirm inactive and Beacon interf inactive.
Screening COCc1ccc(CN2CCC(n3nccc3NC(=O)CCOc3ccccc3)CC2)o1 returned SUMO1-SIM PPI inactive, STEP inh inactive, Scp-1 inhibitor inactive, LMPTP inh inactive, DNMT1 block inactive and SUMO HTRF inh inactive.
Screening CCN(CC)C(=O)CSc1ncnc2c(-c3cccs3)nsc12 returned SUMO1-SIM PPI inactive, STEP inh inactive, Scp-1 inhibitor 76, LMPTP inh inactive, DNMT1 block 97, SUMO HTRF inh inactive, Scp1 confirm 61, MG interference inactive, Scp1 DSF 6.0, DNMT1 confirm inactive and Beacon interf inactive.
For Cc1ccc(CSCC(=O)N/N=C/c2ccc(OCC(=O)Nc3ccc(C)cc3)cc2)cc1 the results were SUMO1-SIM PPI inactive, STEP inh inactive, Scp-1 inhibitor 112, LMPTP inh inactive, DNMT1 block 69, SUMO HTRF inh inactive, Scp1 confirm 80, MG interference inactive, Scp1 DSF inactive, DNMT1 confirm inactive and Beacon interf inactive.
Screening CN(C)/C=C/C=C1C(=O)CCCC1=O returned SUMO1-SIM PPI inactive, STEP inh inactive, Scp-1 inhibitor 58, LMPTP inh inactive, DNMT1 block 55, SUMO HTRF inh inactive, Scp1 confirm 49, MG interference inactive, Scp1 DSF inactive, DNMT1 confirm inactive and Beacon interf inactive.
`COc1ccc(NC(=O)COC(=O)CNC(=O)C2CCCCC2)cc1OC` gave SUMO1-SIM PPI inactive, STEP inh inactive, Scp-1 inhibitor inactive, LMPTP inh inactive and DNMT1 block inactive.
`COCc1cc(=O)[nH]c(Nc2nc3ccccc3o2)n1` gave SUMO1-SIM PPI inactive, STEP inh inactive, Scp-1 inhibitor inactive, LMPTP inh inactive, DNMT1 block inactive and SUMO HTRF inh inactive.
Screening O=C(/C=C/c1ccco1)N1CCN(c2ncccn2)CC1 returned SUMO1-SIM PPI inactive, STEP inh inactive, Scp-1 inhibitor inactive, LMPTP inh inactive, DNMT1 block inactive and SUMO HTRF inh inactive.
`Cc1ccc(-c2cc(C(=O)NCc3ccco3)c3ccccc3n2)o1` gave SUMO1-SIM PPI inactive, STEP inh inactive, Scp-1 inhibitor 77, LMPTP inh inactive, DNMT1 block 92, SUMO HTRF inh inactive, Scp1 confirm 71, MG interference inactive, Scp1 DSF inactive, DNMT1 confirm inactive and Beacon interf inactive.
`O=C(CCc1n[nH]c(=O)[nH]c1=O)N/N=C/c1ccco1` gave SUMO1-SIM PPI inactive, STEP inh inactive, Scp-1 inhibitor 81, LMPTP inh inactive, DNMT1 block 51, SUMO HTRF inh inactive, Scp1 confirm 56, MG interference inactive, Scp1 DSF inactive, DNMT1 confirm inactive and Beacon interf inactive.
NS(=O)(=O)c1ccc(N2CCN(C(=O)C3COc4ccccc4O3)CC2)nc1 (stereo not drawn) was read as SUMO1-SIM PPI inactive, STEP inh inactive, Scp-1 inhibitor inactive, LMPTP inh inactive and DNMT1 block inactive.
`COc1ccc(Cn2c(-c3ccco3)nc3oc4cc(OC)ccc4c(=O)c3c2=O)cc1` gave SUMO1-SIM PPI inactive, STEP inh inactive, Scp-1 inhibitor 79.4, LMPTP inh inactive, DNMT1 block 61.3, SUMO HTRF inh inactive, Scp1 confirm 67.8, MG interference inactive, Scp1 DSF inactive, DNMT1 confirm inactive and Beacon interf inactive.
O=P(O)(c1ccccc1)c1ccccc1O was read as SUMO1-SIM PPI inactive, STEP inh inactive, Scp-1 inhibitor inactive, LMPTP inh inactive, DNMT1 block inactive and SUMO HTRF inh inactive.
O=C1Nc2ccc(S(=O)(=O)NCc3ccco3)c3cccc1c23 was read as SUMO1-SIM PPI inactive, STEP inh inactive, Scp-1 inhibitor 56, LMPTP inh inactive, DNMT1 block 63, Scp1 confirm 70, MG interference inactive, Scp1 DSF inactive, DNMT1 confirm inactive and Beacon interf 78.
For CNc1cnc(-c2cccc(C(=O)N3CCOCC3)c2)cn1 the results were SUMO1-SIM PPI inactive, STEP inh inactive, LMPTP inh inactive and DNMT1 block inactive.
